In ChEMBL document CHEMBL1151472, “In vitro interactions between tacrolimus and azoles against Candida albicans determined by different methods” (2008) one finds Activity data, which are given here for one molecule.

Assay [1] deals with Candida albicans. The experiment in a line: Antimicrobial activity against azole-resistant Candida albicans isolate CA10 assessed as growth at 8 ug/ml cotreated with 0.016 ug/ml calcineurin signaling inhibitor Tacrolimus after 48 hrs by microdilution checkboard technique relative to control. In kind it is functional. Details: scale not given: the % may be the effect or the level left. Summed up:
(§1)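 CA10 in RPMI 1640 with 2% dextrose and 0.165 M MOPS, pH 7.0. Checkerboard used twofold dilutions, with azole alone in row H and the drug-free growth control in well H1. Final inoculum was 2.5 × 10^3 CFU/ml, incubated 35°C for 48 h, with OD read at 492 nm. Growth % = background-subtracted well OD / drug-free well OD. Run in triplicate on different days.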
In general terms: Broth dilution looks for growth in wells or tubes with falling amounts of substance.

Assay [2] relates to Candida albicans. Put plainly: Antimicrobial activity against azole-resistant Candida albicans isolate CA10 assessed as growth at 64 ug/ml co-treated with 0.125 ug/ml calcineurin signaling inhibitor tacrolimus after 48 hrs by microdilution checkboard technique relative to control. In kind it is functional. Details: scale not given: the % may be the effect or the level left. In short, it runs like this: as §1

Take `OC(Cn1cncn1)(Cn1cncn1)c1ccc(F)cc1F` [FLUCONAZOLE]: the Activity turned out to be 19% with Candida albicans [1] and 0% in the assay with Candida albicans [2].
